Measured values as given in ChEMBL document CHEMBL2021854, “2-Aminopyrimidine based 4-aminoquinoline anti-plasmodial agents. Synthesis, biological activity, structure-activity relationship and mode of action studies” (Eur J Med Chem, 2012).

Assays:
Human alphaherpesvirus 2 = assay: Antiviral activity against HSV2 G infected in HEL cells assessed as inhibition of virus-induced cytopathogenicity after 4 days; format: functional, organism-based; conditions: Human alphaherpesvirus 2, strain G, 96 h
Procedure, shortened: (§1)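 Confluent HEL, Vero or HeLa monolayers were inoculated with 100 CCID50 of virus in the presence of varying concentrations of compound. Cytopathicity was scored when it reached completion in untreated, virus-infected control cultures.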

Nucleic Acid [1] = assay: Binding affinity to calf thymus DNA assessed as melting temperature; format: nucleic-acid assay; conditions: Bos taurus
Procedure, shortened: (§2)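 CT DNA (151 μM NP) was heated with or without compound at a 5:1 DNA:drug ratio in 40% DMSO/TE buffer pH 7.4 with 0.5 mM NaCl. Absorbance at 260 nm was followed with a 0.5 °C/min ramp to obtain Tm.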

Coxsackievirus B4 = assay: Antiviral activity against Coxsackie virus B4 infected in human HeLa cells assessed as inhibition of virus-induced cytopathogenicity after 4 days; format: functional, organism-based; conditions: Enterovirus B, 96 h; procedure, shortened: as §1
Plasmodium falciparum [2] = assay: Resistant factor, ratio of IC50 for chloroquine-resistant Plasmodium falciparum K1 to IC50 for chloroquine-sensitive Plasmodium falciparum 3D7; format: functional
Procedure, shortened: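 Resistance factor computed as IC50 against K1 divided by IC50 against 3D7, both from the [3H]hypoxanthine incorporation assay.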

Influenza A virus = assay: Antiviral activity against Influenza A virus H1N1 infected in MDCK cells assessed as inhibition of virus-induced cytopathogenicity after 4 days by colorimetric formazan-based MTS assay; format: functional, organism-based; conditions: 96 h
[3] = Inhibition of beta-hematin formation assessed as Ferriprotoporphyrin IX biomineralisation after 24 hrs; format: functional
Procedure, shortened: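 Hemin (0.5 mg/ml in DMSO) was mixed with 0.5 M sodium acetate pH 4.4 and compound, then incubated for 24 h at 37 °C. The pellet was washed with DMSO to remove unreacted hemin and dissolved in 0.1 N NaOH, with A405 read. Percent inhibition was taken versus solvent control, and IC50 by curve fitting.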

Human alphaherpesvirus 1 = assay: Antiviral activity against thymidine kinase-deficient acyclovir-resistant HSV1 KOS infected in HEL cells assessed as inhibition of virus-induced cytopathogenicity after 4 days; format: functional, organism-based; conditions: Human alphaherpesvirus 1, KOS, 96 h
Procedure, shortened: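 Confluent HEL or HeLa monolayers infected with 100 CCID50 of virus in the presence of varying compound concentrations.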

[4] = tested on: Respiratory syncytial virus; assay: Antiviral activity against Respiratory syncytial virus infected in human HeLa cells assessed as inhibition of virus-induced cytopathogenicity after 4 days; format: functional, organism-based; conditions: 96 h; procedure, shortened: as §1
Heme = assay: Binding affinity to monomeric heme in HEPES buffer at pH 7.5 by spectrophotometric analysis
Procedure, shortened: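 Monomeric hemin (2.4 μM, 40% DMSO in water) was titrated with compound (0–70 μM) added from DMSO stocks, with absorbance read at 402 nm after each addition. Buffer was HEPES (pH 7.4) for the neutral condition and MES ([…]) for the pH 5.6 condition. Stoichiometry was by Job's method and log K by HypSpec fitting.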

Human betaherpesvirus 5 = assay: Antiviral activity against Human cytomegalovirus Davis infected in HEL cells assessed as inhibition of virus plaque formation after 4 days; format: functional, organism-based; conditions: Human betaherpesvirus 5, Davis, 96 h
[5] = Cytotoxicity against MDCK cells assessed as minimum compound concentration required to causes microscopically detectable alteration of normal cell morphology; format: cell-based, Canis lupus familiaris; conditions: dog
Procedure, shortened: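 Confluent, non-proliferating cell cultures were exposed to the compounds. The endpoint was the minimum concentration producing a microscopically detectable alteration of normal cell morphology.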

Nucleic Acid [6] = assay: Binding affinity to Escherichia coli pUC18 DNA by spectrofluorometric analysis; format: nucleic-acid assay
Procedure, shortened: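 Steady-state fluorescence titration at ambient temperature: compound held at 30 μM while DNA was varied (0.3–70 μM), working solutions diluted in methanol. Excitation 320 nm, emission 380 nm, slit 5 nm. Log K was calculated from quenching of the 380 nm emission.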

Plasmodium falciparum [7] = assay: Ratio of chloroquine IC50 to compound IC50 for chloroquine-sensitive Plasmodium falciparum 3D7; format: functional
Nucleic Acid [8] = assay: Binding affinity to calf thymus DNA assessed as change in melting temperature; format: nucleic-acid assay; conditions: Bos taurus; procedure, shortened: as §2
Plasmodium falciparum [9] = assay: Antiplasmodial activity chloroquine-sensitive Plasmodium falciparum 3D7 infected in human A+ erythrocytes assessed as inhibition of [3H]-hypoxanthine incorporation after 24 hrs by scintillation counting; format: functional, organism-based
Plasmodium falciparum [10] = assay: Ratio of chloroquine IC50 to compound IC50 for chloroquine-sensitive Plasmodium falciparum K1; format: functional

Work on `Cc1nc(NCCCCNc2ccnc3cc(Cl)ccc23)nc(-c2ccccc2[N+](=O)[O-])c1C(=O)OC(C)C` yielded an EC50 (Human alphaherpesvirus 2) of over 4000 nM, a Tm (Nucleic Acid [1]) of 62.5 °C and an EC50 (Coxsackievirus B4) of over 20000 nM. The “Ratio IC50” value (Plasmodium falciparum [2]) was 0.2, the EC50 (Influenza A virus) was over 800 nM and the IC50 [3] was 2000 nM. The inhibition [3] was “Dose-dependent effect”, the EC50 (Human alphaherpesvirus 1) was over 4000 nM and the EC50 [4] was over 20000 nM. It also gave a log Ks (Heme) of 5.08, an EC50 (Human betaherpesvirus 5) of over 4000 nM and an MCC [5] of 4000 nM. The log Ks (Nucleic Acid [6]) was 5.27, the “Ratio IC50” value (Plasmodium falciparum [7]) was 56 and the ΔTm (Nucleic Acid [8]) was 2.5 °C. For the same compound, the IC50 (Plasmodium falciparum [9]) was 18.2 nM and the “Ratio IC50” value (Plasmodium falciparum [10]) was 56.
Work on `CCOC(=O)c1c(C)nc(NCCCCNc2ccnc3cc(Cl)ccc23)nc1-c1ccccc1` yielded an EC50 (Human alphaherpesvirus 2) of over 100000 nM, a Tm (Nucleic Acid [1]) of 63 °C and an EC50 (Coxsackievirus B4) of over 100000 nM. For the same compound, the “Ratio IC50” value (Plasmodium falciparum [2]) was 0.129, the EC50 (Influenza A virus) was over 160 nM and the EC50 (Human alphaherpesvirus 1) was over 100000 nM. It also gave an EC50 [4] of over 100000 nM, a log Ks (Heme) of 6.02 and an EC50 (Human betaherpesvirus 5) of 1460 nM. The MCC [5] was 800 nM, the ΔTm (Nucleic Acid [8]) was 3 °C and the IC50 (Plasmodium falciparum [9]) was 202 nM.
